Measurements as given in PubChem BioAssay AID504351 (Broad Institute, 2011).
Inconclusive results are not listed. The source made the active and inactive calls.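 Rule for the calls: active = every replicate test active, meaning falling signal with half-maximal potency at most ten times the top valid dose; inconclusive = replicate test calls disagree with each other; inactive = every replicate test inactive, including signal rising instead.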

Target: S. pyogenes UMAA2166, streptokinase activity in supernatant, OD405, 6 h
Assay: S. pyogenes streptokinase expression inhibitors, potency, dose response, OD405 absorbance, dry powder, set 3 (AID 504351)
Conditions: not given
How it was run: (§1)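 Timing: 6 h compound exposure of cultures at 37 °C. Assay system: group A Streptococcus cultures. Dosing: multi-point serial dilution series of compounds.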

| Compound | AC50 [µM] |
| --- | --- |
| CCCOc1ccc(-c2nc(NC)c3ccccc3n2)cc1 | 31.6 |
| Cc1ccc(C(=O)n2c3ccccc3c3ccncc32)cc1 | 40.9 |
| CCCOc1ccc(-c2nc(OC(C)C)c3ccccc3n2)cc1 | 37.5 |
| O=C(Nc1ccc(Sc2ccccc2)cc1)c1ccccc1Cl | 44.4 |

Target: not listed separately
Assay: as above
Conditions: S. pyogenes UMAA2166, streptokinase activity in supernatant, OD405, 6 h; at 50 µM (top of the series)
How it was run: as §1

| Compound | activity change, negative = inhibition |
| --- | --- |
| O=c1[nH]c(-c2ccc(Cl)cc2)nc2ccccc12 | inactive |
| CCCOc1ccc(-c2nc(Oc3ccc(C)cc3)c3ccccc3n2)cc1 | inactive |
| Cc1ccc(C(=O)n2c3ccccc3c3cccnc32)cc1 | inactive |
| COc1cccc(-c2nc(OC)c3ccccc3n2)c1 | inactive |
| CCCOc1ccc(-c2nc(OCCCOC)c3ccccc3n2)cc1 | inactive |
| COc1nc(-c2cccc(Cl)c2)nc2ccccc12 | inactive |
| COc1ccc2c(c1)c1cc(OC)ccc1n2C(=O)c1ccc(C)cc1 | inactive |
| CC(C)Oc1ccc(-c2nc3ccccc3c(=O)[nH]2)cc1 | inactive |
| COc1ccc(Sc2ccc(NC(=O)c3ccccc3C#N)cc2C#N)cc1 | inactive |
| Cc1ccc(C(=O)n2ncc3ccccc32)cc1 | inactive |
| COc1ccccc1C(=O)n1c2ccccc2c2ccccc21 | inactive |
| COc1ccc(Sc2ccc(NCc3ccccc3Cl)cc2C#N)cc1 | inactive |
| CCCOc1ccc(-c2nc(N(C)C)c3ccccc3n2)cc1 | inactive |
| COc1ccc(Sc2ccc(NC(=O)c3ccc(OC)cc3)cc2C#N)cc1 | inactive |
| COc1ccc(Sc2ccc(N(C(=O)c3ccccc3Cl)C(=O)c3ccccc3Cl)cc2C#N)cc1 | inactive |
| CCCOc1ccc(-c2nc(Oc3ccc(F)cc3)c3ccccc3n2)cc1 | inactive |
| CS(=O)(=O)c1ccc(NC(=O)c2ccccc2Cl)cc1 | inactive |
| O=c1[nH]c(-c2cccc(F)c2)nc2ccccc12 | inactive |

| Compound | activity change, negative = inhibition |
| --- | --- |
| COc1nc(-c2ccc(Cl)cc2)nc2ccccc12 | inactive |
| CCCOc1ccc(-c2nc(OC)c3ccccc3n2)cc1 | inactive |
| O=C(c1ccc(N2CCOCC2)cc1)n1c2ccccc2c2ccccc21 | inactive |
| COc1ccc(C(=O)n2c3ccccc3c3ccccc32)cc1 | inactive |
| COc1nc(-c2cccc(F)c2)nc2ccccc12 | inactive |
| COc1ccc(Sc2ccc(NC(=O)c3ccc(C)cc3)cc2C#N)cc1 | inactive |
| Cc1ccc(C(=O)n2c3ccccc3c3ccccc32)cn1 | inactive |
| COc1ccc(Sc2ccc(N)cc2C#N)cc1 | inactive |
| COc1ccc(Sc2ccc(NC(=O)c3ccccc3Cl)cc2C#N)cc1 | inactive |
| COc1cccc(-c2nc3ccccc3c(=O)[nH]2)c1 | inactive |
| COc1ccc(S(=O)(=O)c2ccc(NC(=O)c3ccccc3Cl)cc2C#N)cc1 | inactive |
| O=c1[nH]c(-c2cccc(Cl)c2)nc2ccccc12 | inactive |
| O=C(c1cscn1)n1c2ccccc2c2ccccc21 | inactive |
| Cc1ccc(NC(=O)n2c3ccccc3c3ccccc32)cc1 | inactive |
| CCCOc1ccc(-c2nc3ccccc3c(=O)[nH]2)cc1 | inactive |
| COc1ccc(Sc2ccc(NC(=O)c3ccccc3Cl)cc2)cc1 | inactive |
| COc1ccc(Sc2ccc(NC(=O)c3ccccc3OC)cc2C#N)cc1 | inactive |
